Assay results of several laboratories.
Lines come from different studies, so protocols differ.
Target: MAP kinase-activated protein kinase 2 (MAPKAPK2, Homo sapiens, UniProt P49137)

The remaining binding of `CCN1CCN(Cc2ccc(C(=O)Nc3ccc(C)c(Oc4ccc5c(c4)CC(=O)N5)c3)cc2C(F)(F)F)CC1` is reported as 100% (binding, competition with immobilised ligand; 1 µM).
With `CNC(=O)[C@@H]1CC[C@@H](n2c(-c3ccc4cnccc4c3)nc3ccc(C(=O)NCc4cccc(C(N)=O)c4)cc32)C1` the remaining binding was 98% (binding, competition with immobilised ligand; 1 µM).
The remaining binding of `CNCc1ccccc1-c1csc([C@H](C)Nc2nc(C)nc3cc(OC)c(OC)cc23)c1` is reported as 80% (cell-free assay, competition with immobilised ligand; 1 µM).
For `O=C(c1ccc(Nc2nccc(-c3cc4ccccc4s3)n2)cc1)N1CCC(N2CCCC2)CC1`, the remaining binding was 100% (binding, competition with immobilised ligand; 1 µM).
`c1cncc(-c2cccc(Nc3nccc(NC4CCCCC4)n3)c2)c1` has a remaining binding of 100% (binding, competition with immobilised ligand; 10 µM).
For `CCCOc1ccc([C@H]2[C@H](C(=O)O)[C@@H](c3ccc4c(c3)OCO4)CN2CC(=O)Nc2c(CC)cccc2CC)cc1`, the remaining binding was 100% (cell-free assay, competition with immobilised ligand; 1 µM).
`CN(C)c1nccc(-c2cnn3ncccc23)n1` gave a remaining binding of 100% (binding; 1 µM).
For `COc1ncc2cc3ccccc3nc2c1C#N`, the remaining binding was 100% (cell-free assay, competition with immobilised ligand; 5 µM).
With `Cc1cnc(Nc2ccc(C(=O)N3CCC(N4CCCC4)CC3)cc2)nc1-c1cc2ccccc2s1` the remaining binding was 100% (binding, competition with immobilised ligand; 1 µM).
`CN(CCCC(F)(F)F)c1nccc(-c2cnn3ncccc23)n1` has a remaining binding of 100% (binding; 1 µM).
With `O=C(NCC1CCOCC1)c1n[nH]cc1NC(=O)c1c(F)cccc1F` the remaining binding was 66% (binding, competition with immobilised ligand; 1 µM).
`N[C@@H]1CCN(c2nccc(-c3cnn4ncccc34)n2)C1` has a remaining binding of 100% (binding; 1 µM).
With `COc1ccc2c(O[C@@H]3C[C@H]4C(=O)N[C@]5(C(=O)O)CC5/C=C\CCCCC[C@H](NC(=O)OC5CCCC5)C(=O)N4C3)cc(-c3csc(NC(=O)C(C)C)n3)nc2c1C` (stereo partly drawn) the remaining binding was 60% (cell-free assay, competition with immobilised ligand; 1 µM).
`C[C@H]1CCN(c2nccc(-c3cnn4ncccc34)n2)C1` has a remaining binding of 100% (binding; 1 µM).
`Cc1c[nH]c2nccc(Oc3c(F)cc(Nc4cc(Cl)nc(N)n4)cc3F)c12` has a remaining binding of 100% (cell-free assay, competition with immobilised ligand; 0.1 µM).
